Laboratory results published in ChEMBL document CHEMBL3352233, “N-[6-(4-butanoyl-5-methyl-1H-pyrazol-1-yl)pyridazin-3-yl]-5-chloro-1-[2-(4-methylpiperazin-1-yl)-2-oxoethyl]-1H-indole-3-carboxamide (SAR216471), a novel intravenous and oral, reversible, and directly acting P2Y12 antagonist” (J Med Chem, 2014).

What was measured:
[1] = Metabolic stability in human liver microsomes assessed as compound metabolism after 20 mins incubation in presence of 1 mM NADPH; type: ADME; details: liver microsomes, read-out: Drug metabolism
In short: (§1)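 Hepatic microsomal fractions are incubated with compound for 20 min with 1 mM NADPH. Result is reported as % metabolized, i.e. 100 minus % unchanged compound.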

[2] = Metabolic stability in rat liver microsomes assessed as compound metabolism after 20 mins incubation in presence of 1 mM NADPH; type: ADME; details: liver microsomes, read-out: Drug metabolism; in short: as §1
Rattus norvegicus [3] = assay: Ex vivo inhibition of platelet aggregation in Sprague-Dawley rat at 10 mg/kg, po after 6 hrs; type: functional; details: Rattus norvegicus, Sprague-Dawley, po, 6 h
In short: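 Time-course study in Sprague−Dawley rats after a 10 mg/kg oral dose in glucose/Cremophor/glycofurol vehicle. Aortic citrated blood is sampled at intervals over the hours after dosing. PRP is prepared at 300g for 5 min. ADP-induced aggregation is measured as the 6-min absorbance AUC and reported as % inhibition.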

[4] = Metabolic stability in mouse liver microsomes assessed as compound metabolism after 20 mins incubation in presence of 1 mM NADPH; type: ADME; details: read-out: Drug metabolism
In short: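 Compound incubated with mouse hepatic microsomal fractions for 20 min with 1 mM NADPH. Read-out is % metabolism, meaning 100 minus % unchanged compound.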

Hepatocyte [5] = assay: Intrinsic metabolic clearance in human hepatocytes measured per 10^6 cells after 24 hrs; type: ADME, cell-based
In short: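 Human hepatocytes incubated with compound for 24 h to measure in vitro metabolism. Clearance reported in mL·h⁻¹·(10⁶ hepatocytes)⁻¹.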

Hepatocyte [6] = assay: Intrinsic metabolic clearance in human hepatocytes measured assessed as CYP3A4 contribution per 10^6 cells after 24 hrs; type: ADME, cell-based
Rattus norvegicus [7] = assay: Ex vivo inhibition of platelet aggregation in po dosed Sprague-Dawley rat after 2 hrs; type: functional
In short: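 Oral gavage in male Sprague−Dawley rats (250−300 g, 6 per batch), vehicle 5% glucose water with 5% Cremophor and 3% glycofurol. Blood is collected 2 h after dosing from the abdominal aorta into 3.8% citrate under pentobarbital. PRP is prepared at 300g for 5 min. ADP-induced aggregation is quantified as the 6-min absorbance AUC, given as % inhibition.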

Rattus norvegicus [8] = assay: Ex vivo inhibition of platelet aggregation in Sprague-Dawley rat at 1 mg/kg, iv after 30 mins; type: functional; details: 0.5 h
In short: (§2)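 Male Sprague−Dawley rats (250−300 g) receive compound iv. At 30 min, under pentobarbital anesthesia, blood is taken from the abdominal aorta into 3.8% citrate (1:9). PRP is prepared at 300g for 5 min. ADP-induced aggregation is measured, using the area under the absorbance curve over 6 min, and expressed as % inhibition.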

Rattus norvegicus [9] = assay: Ex vivo inhibition of platelet aggregation in Sprague-Dawley rat at 3 mg/kg, iv after 30 mins; type: functional; details: 0.5 h; in short: as §2
Rattus norvegicus [10] = assay: Ex vivo inhibition of platelet aggregation in Sprague-Dawley rat at 10 mg/kg, iv after 30 mins; type: functional; details: 0.5 h; in short: as §2
Rattus norvegicus [11] = assay: Toxicity in rat assessed as damaged organ at 30 mg/kg, po after 7 days; type: organism-based; parameters: dose 30 mg/kg, route oral; details: in vivo, 168 h
In short: (§3)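 Rats are dosed daily for 7 days, orally (30 and 100 mg/kg) or iv (3 and 10 mg/kg). Target organs are examined for damage. Plasma AUC(0−24) is compared between day 1 and day 7.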

Rattus norvegicus [12] = assay: Toxicity in rat assessed as damaged organ at 100 mg/kg, po after 7 days; type: organism-based; parameters: dose 100 mg/kg, route oral; details: in vivo, 168 h; in short: as §3
Rattus norvegicus [13] = assay: Toxicity in rat assessed as damaged organ at 3 mg/kg, iv after 7 days; type: organism-based; parameters: dose 3 mg/kg, route intravenous; details: in vivo, 168 h; in short: as §3
Rattus norvegicus [14] = assay: Toxicity in rat assessed as damaged organ at 10 mg/kg, iv after 7 days; type: organism-based; parameters: dose 10 mg/kg, route intravenous; details: in vivo, 168 h; in short: as §3
Canis familiaris [15] = assay: Toxicity in conscious telemetered mongrel dog assessed as hemodynamic effect at 100 mg/kg, po after 24 hrs; type: organism-based, Canis lupus familiaris; parameters: dose 100 mg/kg, route oral; details: in vivo
Canis familiaris [16] = assay: Toxicity in conscious telemetered mongrel dog assessed as electrocardiographic effect at 100 mg/kg, po after 24 hrs; type: organism-based, Canis lupus familiaris; parameters: dose 100 mg/kg, route oral; details: in vivo
Canis familiaris [17] = assay: Toxicity in conscious telemetered mongrel dog assessed as body temperature at 100 mg/kg, po after 24 hrs; type: organism-based, Canis lupus familiaris; parameters: dose 100 mg/kg, route oral; details: in vivo
[18] = Plasma concentration in conscious telemetered mongrel dog at 100 mg/kg, po after 4 hrs; type: ADME, organism-based, Canis lupus familiaris; parameters: dose 100 mg/kg, route oral
P2Y purinoceptor 12 = P2Y purinoceptor 12 (Homo sapiens, UniProt Q9H244); assay: Displacement of [33P]2MeS-ADP from P2Y12 receptor (unknown origin) transfected in CHO cells after 30 mins by scintillation counting analysis; type: cell-based
Chain of P2Y purinoceptor 12 (Q9H244 whole entry): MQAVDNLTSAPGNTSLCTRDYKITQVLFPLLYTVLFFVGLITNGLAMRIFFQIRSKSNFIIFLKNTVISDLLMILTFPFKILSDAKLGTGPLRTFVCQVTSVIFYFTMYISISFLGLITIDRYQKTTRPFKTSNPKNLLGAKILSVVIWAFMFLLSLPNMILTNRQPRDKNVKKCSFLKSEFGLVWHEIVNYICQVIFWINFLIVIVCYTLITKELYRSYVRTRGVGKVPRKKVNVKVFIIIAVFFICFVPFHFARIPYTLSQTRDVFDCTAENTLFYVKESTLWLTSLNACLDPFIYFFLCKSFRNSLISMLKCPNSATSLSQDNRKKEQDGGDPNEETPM
In short: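 P2Y12-expressing CHO cells (35 × 10³/sample) in PBS with 1 mM EDTA and 0.2% BSA are exposed to compound for 30 min. [³³P]2-MeS-ADP (0.16 nM) is then added for 15 min at 20 °C, in triplicate. Filtration separates free from bound ligand, followed by scintillation counting. Nonspecific binding uses 1 mM unlabeled ADP. IC50 comes from a four-parameter logistic fit with asymptotes fixed at 0 and 100. n = 2.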

[19] = Permeability across human Caco2 cells; type: ADME, cell-based; details: Caco-2, read-out: permeability
In short: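 Permeation is measured across a Caco2 cell monolayer and reported in 10⁻⁷ cm·s⁻¹.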

Rattus norvegicus [20] = assay: Ex vivo inhibition of platelet aggregation in Sprague-Dawley rat at 30 mg/kg, po after 2 hrs
Rattus norvegicus [21] = assay: Ex vivo inhibition of platelet aggregation in Sprague-Dawley rat at 0.1 mg/kg, iv after 5 mins
Rattus norvegicus [22] = assay: Ex vivo inhibition of platelet aggregation in Sprague-Dawley rat at 0.3 mg/kg, iv after 5 mins
Rattus norvegicus [23] = assay: Ratio of AUC (0 to 24 hrs) in rat dosed as 7 day repeated administration to AUC (0 to 24 hrs) in rat administered as single dose; details: in vivo

With `CCCC(=O)c1cnn(-c2ccc(NC(=O)c3cn(CC(=O)N4CCN(C)CC4)c4ccc(Cl)cc34)nn2)c1C` the metabolised at 20 min [1] was 29%, the metabolised at 20 min [2] was 11% and the inhibition in vivo at 10 mg/kg (Rattus norvegicus [3]) was 74%. For the same compound, the metabolised at 20 min [4] was 4%, the CLH (Hepatocyte [5]) was 0.085 mL/h and the Activity (Hepatocyte [6]) was 43%. The ED50 (Rattus norvegicus [7]) was 2.75 mg/kg, the inhibition (Rattus norvegicus [7]) was “Dose-dependent effect” and the inhibition in vivo at 1 mg/kg (Rattus norvegicus [8]) was 75%. The inhibition in vivo at 3 mg/kg (Rattus norvegicus [9]) was 86%, the inhibition in vivo at 10 mg/kg (Rattus norvegicus [10]) was 92% and the Activity (Rattus norvegicus [11]) was “Non-toxic”. For the same compound, the Activity (Rattus norvegicus [12]) was “Non-toxic”, the Activity (Rattus norvegicus [13]) was “Non-toxic” and the Activity (Rattus norvegicus [14]) was “Non-toxic”. The Activity (Canis familiaris [15]) was “Non-toxic”, the Activity (Canis familiaris [16]) was “Non-toxic” and the Activity (Canis familiaris [17]) was “Non-toxic”. The concentration at 4 h [18] was 4.2 µM, the IC50 (P2Y purinoceptor 12) was 17 nM and the Papp [19] was 0.8 ×10⁻⁶ cm/s. For the same compound, the inhibition in vivo at 30 mg/kg (Rattus norvegicus [20]) was 85%, the inhibition in vivo at 0.1 mg/kg (Rattus norvegicus [21]) was 37% and the inhibition in vivo at 0.3 mg/kg (Rattus norvegicus [22]) was 63%. The Ratio (Rattus norvegicus [23]) was 1.3.
